Laboratory results published in ChEMBL document CHEMBL4152258, “Identification of chalcone-based antileishmanial agents targeting trypanothione reductase” (Eur J Med Chem, 2018).
Calls of active or inactive are those of the source. The rule behind the calls is not given here.

Experiments:
[1] = Cytotoxicity against human THP1 cells after 72 hrs by Alamar blue assay; type: cell-based; conditions: THP-1 cells
How it was run: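 THP-1 cells were seeded at 10^5 cells/mL in RPMI-1640 with 10% FBS and adhered with 0.1 µM PMA, then exposed to compounds for 72 h at 37 °C, 5% CO2. AlamarBlue was added for 24 h at 37 °C, with absorbance read at 550 and 630 nm. Duplicates. CC50/72h determined.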

[2] = Cytotoxicity against African green monkey Vero cells after 72 hrs by Alamar blue assay; type: cell-based; conditions: chlorocebus sabaeus
How it was run: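 Vero cells were seeded at 10^5/mL in MEM with 10% FBS and exposed to compounds up to 600 µM for 72 h at 37 °C, 5% CO2. AlamarBlue was added for 24 h at 37 °C, with absorbance read at 550 and 630 nm. Duplicates. CC50/72h determined.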

[3] = Selectivity index, ratio of CC50 for African green monkey Vero cells to IC50 for Leishmania donovani MHOM/NP/02/BPK282/0c14; type: toxicity; conditions: read-out: Ratio CC50/IC50
How it was run: (§1)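 Selectivity index calculated as CC50/72h in Vero (16) or THP-1 (17) cells divided by IC50/72h against L. donovani promastigotes.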

Leishmania donovani [4] = test: Antileishmanial activity against promastigote stage of Leishmania donovani MHOM/NP/02/BPK282/0c14 assessed as parasite growth inhibition after 72 hrs by Alamar blue assay; type: functional, organism-based; conditions: MHOM/NP/02/BPK282/0c14, 72 h
How it was run: (§2)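 Late log/stationary promastigotes were seeded at 10^6/mL in HOMEM with 20% FBS and exposed to compounds at 40–1.6 µM for 72 h at 26 °C, from 8 mM DMSO stocks. AlamarBlue was then added for 24 h at 26 °C, and absorbance was read at 550 and 630 nm. Runs were in duplicate. IC50/72h is the mean of two independent determinations.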

[5] = Selectivity index, ratio of CC50 for human THP1 cells to IC50 for Leishmania donovani MHOM/NP/02/BPK282/0c14; type: toxicity; conditions: THP-1 cells, read-out: Ratio CC50/IC50; how it was run: as §1
Leishmania donovani [6] = test: Antileishmanial activity against promastigote stage of Leishmania donovani MHOM/NP/02/BPK282/0c14 assessed as parasite growth inhibition up to 40 uM after 72 hrs by Alamar blue assay; type: functional, organism-based; how it was run: as §2
Leishmania donovani [7] = test: Antileishmanial activity against amastigote stage of Leishmania donovani MHOM/NP/02/BPK282/0c14 infected in human THP1 cells assessed as parasite growth inhibition after 72 hrs by Giemsa staining-based assay; type: functional, organism-based; conditions: MHOM/NP/02/BPK282/0c14, THP-1, 72 h
How it was run: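 THP-1 cells at 10^5 cells/mL differentiated with 0.1 µM PMA for 48 h at 37 °C, 5% CO2, then infected with stationary-phase promastigotes. After 24 h, compounds were added at 40–1.5 µM for 72 h. Wells were Giemsa-stained, and the infectivity index (% infected macrophages × mean amastigotes per macrophage) was counted on ≥100 cells in duplicate cultures. IC50/72h determined.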

[8] = Safety index, ratio of test compound CC50 to amphotericin B CC50 for human THP1 cells; type: ADME, cell-based; conditions: THP-1 cells
Leishmania tropica = test: Antileishmanial activity against promastigote stage of Leishmania tropica MHOM/SU/74/K27 assessed as parasite growth inhibition after 72 hrs by Alamar blue assay; type: functional, organism-based; conditions: MHOM/SU/74/K27, 72 h; how it was run: as §2
[9] = Binding affinity to Leishmania spp. trypanothione reductase by surface plasmon resonance analysis; design: species or system Leishmania sp.
How it was run: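 Recombinant L. infantum TR was amine-coupled to ~2000 RU on a carboxyl sensor chip. Analytes in HBS pH 7.4 + 1% DMSO were given as FastStep serial doubling injections from 1.56 to 100 µM, followed by dissociation after 100 s. A protein-free surface served as control. Sensorgrams are averages of three experiments. KD came from Scatchard plots and a global 1:1 binding fit.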

[10] = Safety index, ratio of test compound CC50 to amphotericin B CC50 for African green monkey Vero cells; type: ADME, cell-based; conditions: chlorocebus sabaeus
Leishmania infantum = test: Antileishmanial activity against promastigote stage of Leishmania infantum MHOM/TN/80/IPT1 assessed as parasite growth inhibition after 72 hrs by Alamar blue assay; type: functional, organism-based; conditions: MHOM/TN/80/IPT1, 72 h; how it was run: as §2
Leishmania major = test: Antileishmanial activity against promastigote stage of Leishmania major MHOM/SU/73/5-ASKH assessed as parasite growth inhibition after 72 hrs by Alamar blue assay; type: functional, organism-based; how it was run: as §2
Leishmania sp. = test: Potency index, ratio of Sb3+ Ki to test compound Ki for Leishmania spp. trypanothione reductase
[11] = Competitive inhibition of Leishmania spp. trypanothione reductase in presence of 75 to 400 uM TS2 by Dixon plot analysis; design: species or system Leishmania sp.
How it was run: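 Recombinant L. infantum TR at 40 nM was equilibrated for 2 min at 25 °C with TS2 (75–400 µM) and inhibitor (30 nM–1 µM). The reaction was started with 40 µM NADPH, and NADPH oxidation was followed as A340 decrease (ε 6,222 M−1 cm−1). A Dixon plot was built by linear regression of reciprocal fitted rates against inhibitor concentration.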

[12] = Ratio of IC50 for promastigote stage of Leishmania donovani MHOM/NP/02/BPK282/0c14 to Ki for Leishmania spp. trypanothione reductase
[13] = Ratio of IC50 for amastigote stage of Leishmania donovani MHOM/NP/02/BPK282/0c14 to Ki for Leishmania spp. trypanothione reductase

Row | SMILES | CC50 at 72 h [1] | CC50 at 72 h [2] | selectivity ratio [3] | IC50 (Leishmania donovani [4]) | selectivity ratio [5] | growth inhibition (GI) (Leishmania donovani [6]) | further results
1 | C#CCOc1ccc(C(=O)/C=C/c2ccncc2)c(OCC#C)c1 | 11 µM | 10 µM | 1.4 | 7 µM | 1.6 | – | –
2 | C#CCOc1ccc(C(=O)/C=C/c2cc(OC)c(OC)c(OC)c2)c(OC)c1 | – | – | – | – | – | inactive | –
3 | COc1cc(OCC=C(C)C)ccc1C(=O)/C=C/c1cc(OC)c(OC)c(OC)c1 | 25 µM | 40 µM | 3.6 | 11 µM | 2.3 | – | –
4 | COc1cc(OCC=C(C)C)ccc1C(=O)/C=C/c1cccnc1 | 40 µM | 22 µM | 2 | 10.5 µM | 3.8 | – | –
5 | C#CCOc1ccc(C(=O)/C=C/c2ccc(OC)c(OC)c2)c(OC)c1 | – | – | – | – | – | inactive | –
6 | COc1ccc(/C=C/C(=O)c2ccc(OCC=C(C)C)cc2OC)cc1 | – | – | – | – | – | inactive | –
7 | COc1cc(OCC=C(C)C)ccc1C(=O)/C=C/c1ccccc1 | 50 µM | 50 µM | 3.3 | 15 µM | 3.3 | – | –
8 | COc1cc(OCC=C(C)C)ccc1C(=O)/C=C/c1ccc(Br)cc1 | 100 µM | 600 µM | 37.5 | 16 µM | 6.3 | – | –
9 | CC(C)=CCOc1ccc(C(=O)/C=C/c2ccccc2)c(O)c1 | – | – | – | – | – | inactive | –
10 | C#CCOc1ccc(C(=O)/C=C/c2cccnc2)c(OC)c1 | 16 µM | 15 µM | 1.6 | 9.5 µM | 1.7 | – | –
11 | C#CCOc1ccc(C(=O)/C=C/c2ccc(Br)cc2)c(OC)c1 | 100 µM | 100 µM | 4.6 | 21.5 µM | 4.6 | – | –
12 | C#CCOc1ccc(C(=O)/C=C/c2cccnc2)c(OCC#C)c1 | 15 µM | 6 µM | 1.5 | 4 µM | 3.8 | – | –
13 | C#CCOc1ccc(C(=O)/C=C/c2ccc([N+](=O)[O-])cc2)c(OCC#C)c1 | – | – | – | – | – | inactive | –
14 | C#CCOc1ccc(C(=O)/C=C/c2cc(OC)c(OC)c(OC)c2)c(OCC#C)c1 | – | – | – | – | – | inactive | –
15 | COc1cc(OCC=C(C)C)ccc1C(=O)/C=C/c1ccc(F)cc1 | – | – | – | – | – | inactive | –
16 | CC(C)=CCOc1ccc(C(=O)/C=C/c2ccccc2)c(OCC=C(C)C)c1 | – | – | – | – | – | inactive | –

Row | SMILES | CC50 at 72 h [1] | CC50 at 72 h [2] | selectivity ratio [3] | IC50 (Leishmania donovani [4]) | selectivity ratio [5] | growth inhibition (GI) (Leishmania donovani [6]) | further results
17 | C#CCOc1ccc(C(=O)/C=C/c2ccc(F)cc2)c(OCC#C)c1 | 600 µM | 600 µM | 48 | 12.5 µM | 48 | – | IC50 (Leishmania donovani [7]): 4.5 µM; selectivity ratio [8]: 3; IC50 (Leishmania tropica): 13 µM; Kd [9]: 2400 nM; selectivity ratio [10]: 3; IC50 (Leishmania infantum): 1600 nM; IC50 (Leishmania major): 10 µM
18 | C#CCOc1ccc(C(=O)/C=C/c2ccncc2)c(OC)c1 | 16 µM | 20 µM | 5 | 4 µM | 4 | – | –
19 | COc1cc(OCC=C(C)C)ccc1C(=O)/C=C/c1ccc([N+](=O)[O-])cc1 | 600 µM | 600 µM | 200 | 3 µM | 200 | – | IC50 (Leishmania donovani [7]): 14 µM; Ratio Ki (Leishmania sp.): 3; selectivity ratio [8]: 3; IC50 (Leishmania tropica): 5.2 µM; Kd [9]: 600 nM; Ki [11]: 450 nM; selectivity ratio [10]: 3; IC50 (Leishmania infantum): 1600 nM; IC50 (Leishmania major): 3.3 µM; Ratio [12]: 6; Ratio [13]: 30
20 | COc1cc(OCC=C(C)C)ccc1C(=O)/C=C/c1ccncc1 | 16 µM | 16 µM | 1.5 | 10.5 µM | 1.5 | – | –
21 | CC(C)=CCOc1ccc(C(=O)/C=C/c2ccncc2)c(O)c1 | 16 µM | 40 µM | 8 | 5 µM | 3.2 | – | –
22 | CC(C)=CCOc1ccc(C(=O)/C=C/c2cccnc2)c(O)c1 | 100 µM | 210 µM | 24.7 | 8.5 µM | 11.8 | – | –
23 | C#CCOc1ccc(C(=O)/C=C/c2cccnc2)c(O)c1 | 25 µM | 40 µM | 2.3 | 17.5 µM | 1.4 | – | –
24 | C#CCOc1ccc(C(=O)/C=C/c2ccc(OC)c(OC)c2)c(OCC#C)c1 | – | – | – | – | – | inactive | –
25 | C#CCOc1ccc(C(=O)/C=C/c2ccc([N+](=O)[O-])cc2)c(OC)c1 | – | – | – | – | – | inactive | –
26 | CC(=O)Oc1cc(OCC=C(C)C)ccc1C(=O)/C=C/c1ccccc1 | – | – | – | – | – | inactive | –
27 | C#CCOc1ccc(C(=O)/C=C/c2ccc(OC)cc2)c(OCC#C)c1 | – | – | – | – | – | inactive | –
28 | C#CCOc1ccc(C(=O)/C=C/c2ccc(Br)cc2)c(OCC#C)c1 | 25 µM | 420 µM | 28 | 15 µM | 1.6 | – | –
29 | COc1ccc(/C=C/C(=O)c2ccc(OCC=C(C)C)cc2OC)cc1OC | – | – | – | – | – | inactive | –
30 | C[C@@H]1[C@H](O)[C@@H](C)/C=C/C=C/C=C/C=C/C=C/C=C/C=C/[C@H](O[C@@H]2O[C@H](C)[C@@H](O)[C@H](N)[C@@H]2O)C[C@@H]2O[C@](O)(C[C@@H](O)C[C@@H](O)[C@H](O)CC[C@@H](O)C[C@@H](O)CC(=O)O[C@H]1C)C[C@H](O)[C@H]2C(=O)O [AMPHOTERICIN B] | 200 µM | 200 µM | 666 | 0.3 µM | 666 | – | –
31 | COc1cc(OCC=C(C)C)ccc1C(=O)/C=C/c1ccc(NC(C)=O)cc1 | – | – | – | – | – | inactive | –
32 | COc1cc(OCC=C(C)C)ccc1C(=O)/C=C/c1ccco1 | – | – | – | – | – | inactive | –
